Results of several laboratories.
Lines come from different studies, so protocols differ. pIC50: −log10 of the molar value.

O=C(Nc1ccc(Cl)cc1)Nc1cccc(-c2cn(Cc3ccc(Br)cc3)nn2)c1 — viability (A549; cell growth or viability, CCK-8; 20 µM, 72 h): 108%
O=c1cc(CSc2ccc(N=Cc3ccccc3F)cc2)occ1O — pIC50 (ABTS scavenging, absorbance): 7.52
CC(C)C[C@H](NC(=O)[C@H](CCCCN)NC(=O)[C@H](Cc1c[nH]c2ccccc12)NC(=O)[C@H](CCCCN)NC(=O)[C@H](CCCCN)NC(=O)[C@H](CC(C)C)NC(=O)[C@H](Cc1ccccc1)NC(=O)[C@H](CCCCN)NC(=O)[C@H](CCC(=O)O)NC(=O)[C@H](CC(C)C)NC(=O)[C@H](CC(C)C)NC(=O)[C@H](CCCCN)NC(=O)[C@@H](N)CCCNC(=N)N)C(N)=O — pIC50 (A549; cell growth or viability, MTT; 24 h): 4.12
Cc1c(Cl)c(=O)oc2cc(OCCCC[Se]C#N)ccc12 — GI50 (A549; cell growth or viability, SRB): 12 µM
N.N.[Cl][Pt][Cl] — inhibition (MEG-01; cell growth or viability, ATP luminescence; 10 µM, 72 h): 92%
O=c1cc(CSc2ccc(N=Cc3ccc(O)cc3)cc2)occ1O — pIC50 (ABTS scavenging, absorbance): 4.69
CC(C)C[C@H](NC(=O)[C@H](CCCCN)NC(=O)[C@H](CC(C)C)NC(=O)[C@H](Cc1ccccc1)NC(=O)[C@H](CC(C)C)NC(=O)[C@H](CCCCN)NC(=O)[C@H](CCCCN)NC(=O)[C@H](CC(C)C)NC(=O)[C@H](CC(C)C)NC(=O)[C@H](CCCCN)NC(=O)[C@@H](N)CCCNC(=N)N)C(=O)N[C@@H](CCCCN)C(=O)N[C@@H](CCCCN)C(N)=O — pIC50 (A549; cell growth or viability, MTT; 24 h): 3.79
CCOc1ccc(Nc2c3c(nc4ccccc24)CCC3)cc1 — inhibition (Leishmania donovani; parasite growth; 33.33 µM, promastigote): 81%
COc1ccccc1C=Nc1ccc(SCc2cc(=O)c(O)co2)cc1 — pIC50 (ABTS scavenging, absorbance): 4.67
c1ccc(Oc2ccc(Nc3c4c(nc5ccccc35)CCC4)cc2)cc1 — inhibition (Leishmania donovani; parasite growth; 40 µM, intracellular, amastigote): 96%
N#C[Se]CCCCOc1ccc2c(-c3ccccc3)cc(=O)oc2c1 — GI50 (A549; cell growth or viability, SRB): 29 µM
CC[C@H](C)[C@H](NC(=O)[C@H](CCCNC(=N)N)NC(=O)[C@H](CCCNC(=N)N)NC(=O)[C@H](CCSC)NC(=O)[C@H](CCCNC(=N)N)NC(=O)[C@H](CCCNC(=N)N)NC(=O)[C@H](CCCNC(=N)N)NC(=O)[C@H](CC(C)C)NC(=O)[C@H](CCCNC(=N)N)NC(=O)CNC(=O)[C@H](Cc1c[nH]c2ccccc12)NC(=O)[C@@H](N)CCSC)C(=O)N[C@@H](CCCCN)C(N)=O — pIC50 (A549; cell growth or viability, MTT; 24 h): < 3.30
